The text below walks through data of ChEMBL document CHEMBL2040727, “Substituted thiazoles VI. Synthesis and antitumor activity of new 2-acetamido- and 2 or 3-propanamido-thiazole analogs” (2012).

SMILES strings stand for the structures. A value given as a limit tells only on which side of the number the result lay.

Assay type in all cases: functional
Experiment [1] concerns NCI-H322M. The experiment in a line: Growth inhibition of human NCI-H322M cells at 10 uM after 48 hrs by coulter counter analysis. The note with it: read-out: GI. An outline of the steps: (§1)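 Single-dose NCI 60-line panel screen of test compounds. Cells grown in RPMI 1640 with 10% FBS. Compounds dissolved in DMSO, then diluted in phosphate buffer saline (final DMSO below 1%). Wells run in duplicate at 6 × 10⁴ cells/ml. Controls held PBS and DMSO at matching dilutions. Incubation 48 h at 37 °C under humidified 5% CO2. Cells diluted tenfold in saline and counted by Coulter counter. Percent growth inhibition taken from mean-graph of treated-cell growth.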

Experiment [2] has as its system NCI-H522. The experiment in a line: Growth inhibition of human NCI-H522 cells at 10 uM after 48 hrs by coulter counter analysis. The note with it: NCI-H522, 48 h, read-out: GI. A digest of the protocol: as §1
Experiment [3] concerns SF-295. The experiment in a line: Growth inhibition of human SF295 cells at 10 uM after 48 hrs by coulter counter analysis. The note with it: SF-295, 48 h, read-out: GI. An outline of the steps: as §1
In experiment [4] the test system is UACC-62. The experiment in a line: Growth inhibition of human UACC62 cells at 10 uM after 48 hrs by coulter counter analysis. The note with it: UACC-62, 48 h, read-out: GI. An outline of the steps:
(§2)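 Single-dose screen in the NCI 60 cell line panel. Cells grown in RPMI 1640 with 10% FBS. Compounds dissolved in DMSO and diluted in phosphate buffered saline, final DMSO under 1%. Duplicate wells seeded from culture at 6 × 10⁴ cells/ml. Incubated 48 h at 37 °C, humidified, 5% CO2. Cells diluted tenfold in saline and Coulter-counted. Percent growth inhibition computed against PBS/DMSO controls.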

The test system of experiment [5] is M14. The experiment in a line: Growth inhibition of human M14 cells at 10 uM after 48 hrs by coulter counter analysis. The note with it: M14, 48 h, read-out: GI. A digest of the protocol: as §1
For experiment [6], the system named is SK-MEL-5. The experiment in a line: Growth inhibition of human SK-MEL-5 cells at 10 uM after 48 hrs by coulter counter analysis. To be noted: SK-MEL-5, 48 h, read-out: GI. A digest of the protocol:
as §1

The test system of experiment [7] is SR. The experiment in a line: Growth inhibition of human SR cells at 10 uM after 48 hrs by coulter counter analysis. To be noted: read-out: GI. A digest of the protocol: as §2
The subject of experiment [8] is MDA-MB-435. The experiment in a line: Growth inhibition of human MDA-MB-435 cells at 10 uM after 48 hrs by coulter counter analysis. To be noted: MDA-MB-435, 48 h, read-out: GI. A digest of the protocol:
as §1

The subject of experiment [9] is OVCAR-8. The experiment in a line: Growth inhibition of human OVCAR8 cells at 10 uM after 48 hrs by coulter counter analysis. To be noted: OVCAR-8, 48 h, read-out: GI. A digest of the protocol: as §1
The subject of experiment [10] is KM12. The experiment in a line: Growth inhibition of human KM12 cells at 10 uM after 48 hrs by coulter counter analysis. The note with it: KM12, 48 h, read-out: GI. A digest of the protocol: as §1
Experiment [11] has as its system MOLT-4. The experiment in a line: Growth inhibition of human MOLT4 cells at 10 uM after 48 hrs by coulter counter analysis. To be noted: MOLT-4, 48 h, read-out: GI. A digest of the protocol: as §1
Experiment [12] relates to HOP-62. The experiment in a line: Growth inhibition of human HOP62 cells at 10 uM after 48 hrs by coulter counter analysis. The note with it: HOP-62, 48 h, read-out: GI. A digest of the protocol: as §1
The test system of experiment [13] is OVCAR-4. The experiment in a line: Growth inhibition of human OVCAR4 cells at 10 uM after 48 hrs by coulter counter analysis. The note with it: OVCAR-4, 48 h, read-out: GI. An outline of the steps:
as §1

Experiment [14] has as its system NCI-H23. The experiment in a line: Growth inhibition of human NCI-H23 cells at 10 uM after 48 hrs by coulter counter analysis. To be noted: NCI-H23, 48 h, read-out: GI. A digest of the protocol: as §1
In experiment [15] the test system is ACHN. The experiment in a line: Growth inhibition of human ACHN cells at 10 uM after 48 hrs by coulter counter analysis. The note with it: read-out: GI. An outline of the steps: as §1
For experiment [16], the system named is T47D. The experiment in a line: Growth inhibition of human T47D cells at 10 uM after 48 hrs by coulter counter analysis. To be noted: read-out: GI. A digest of the protocol:
as §2

In experiment [17] the test system is MCF7. The experiment in a line: Growth inhibition of human MCF7 cells at 10 uM after 48 hrs by coulter counter analysis. To be noted: MCF7, 48 h, read-out: GI. A digest of the protocol: as §1
Experiment [18] has as its system MDA-MB-231. The experiment in a line: Growth inhibition of human MDA-MB-231 cells at 10 uM after 48 hrs by coulter counter analysis. The note with it: MDA-MB-231, 48 h, read-out: GI. An outline of the steps:
as §1

Experiment [19] concerns SK-MEL-2. The experiment in a line: Growth inhibition of human SK-MEL-2 cells at 10 uM after 48 hrs by coulter counter analysis. To be noted: SK-MEL-2, 48 h, read-out: GI. A digest of the protocol: as §1
The subject of experiment [20] is SNB-75. The experiment in a line: Growth inhibition of human SNB75 cells at 10 uM after 48 hrs by coulter counter analysis. The note with it: SNB-75, 48 h, read-out: GI. A digest of the protocol: as §2
Experiment [21] relates to EKVX. The experiment in a line: Growth inhibition of human EKVX cells at 10 uM after 48 hrs by coulter counter analysis. To be noted: read-out: GI. An outline of the steps: as §1
For experiment [22], the system named is HCT-116. The experiment in a line: Growth inhibition of human HCT116 cells at 10 uM after 48 hrs by coulter counter analysis. To be noted: HCT-116, 48 h, read-out: GI. An outline of the steps:
as §1

For experiment [23], the system named is OVCAR-5. The experiment in a line: Growth inhibition of human OVCAR5 cells at 10 uM after 48 hrs by coulter counter analysis. The note with it: OVCAR-5, 48 h, read-out: GI. A digest of the protocol:
as §1

Experiment [24] relates to NCI-H226. The experiment in a line: Growth inhibition of human NCI-H226 cells at 10 uM after 48 hrs by coulter counter analysis. The note with it: NCI-H226, 48 h, read-out: GI. An outline of the steps: as §1

As to `Cc1cnc(NC(=O)CN2CCN(c3ccccc3)CC2)s1`, the inhibition of growth at 10 µM in experiment [1], in [2], in [3], in experiment [4], in experiment [5] and in experiment [6] was less than 10% each time. The inhibition of growth at 10 µM in experiment [7], in experiment [8], in experiment [9], in [10], in experiment [11] and in [12] was less than 10% in each case. The inhibition of growth at 10 µM in experiment [13], in experiment [14], in experiment [15], in experiment [16], in experiment [17] and in experiment [18] was less than 10% in each case. In addition, the inhibition of growth at 10 µM was less than 10% in experiment [19]; less than 10% in experiment [20]; 12.1% in experiment [21]; less than 10% in experiment [22]; less than 10% in [23]; less than 10% in [24].

For the compound `Cc1cnc(NC(=O)CN2CCN(C)CC2)s1`, the inhibition of growth at 10 µM in [1], in [2], in experiment [3], in experiment [4], in [5] and in experiment [6] was less than 10% each time. Besides, the inhibition of growth at 10 µM in [7] was 51.8%; in experiment [8], less than 10%; in [9] it was less than 10%; in [10], less than 10%; in experiment [11] it was less than 10%; in experiment [12], less than 10%. For the same compound, the inhibition of growth at 10 µM in experiment [13], in experiment [14], in experiment [15], in experiment [16], in [17] and in [18] was less than 10% each time. In addition, the inhibition of growth at 10 µM in [19], in experiment [20], in experiment [21], in [22], in [23] and in experiment [24] was less than 10% each time.

In the case of `O=C(CN1CCN(c2ccccc2)CC1)Nc1nc(-c2ccccc2)cs1`, the inhibition of growth at 10 µM in experiment [1] turned out to be 11.3%; in experiment [2], 29.7%; in [3], 15.9%; in experiment [4], 36.6%; in experiment [5] it was 13.6%; in experiment [6], 31.9%. The inhibition of growth at 10 µM in experiment [7] is less than 10%; in experiment [8] it was less than 10%; in [9], less than 10%; in experiment [10] it was less than 10%; in experiment [11], 31.3%; in [12], less than 10%. For the same compound, the inhibition of growth at 10 µM in experiment [13] is less than 10%; in [14], 18.6%; in experiment [15], 16.2%; in experiment [16], 29.7%; in experiment [17], 19.3%; in experiment [18] it was 29.2%. Besides, the inhibition of growth at 10 µM in [19] is 11.6%; in experiment [20], 29.7%; in experiment [21], less than 10%; in [22], 17.7%; in experiment [23], less than 10%; in [24] it was 19.1%.

On to `CN1CCN(CCC(=O)Nc2nc(-c3ccccc3)cs2)CC1`, for which the inhibition of growth at 10 µM in [1] is less than 10%; in experiment [2], 16.5%; in experiment [3], less than 10%; in [4] it was 11.1%; in experiment [5] it was less than 10%; in experiment [6] it was less than 10%. Besides, the inhibition of growth at 10 µM in experiment [7] is less than 10%; in [8], less than 10%; in experiment [9], less than 10%; in experiment [10] it was less than 10%; in experiment [11] it was 35.7%; in [12] it was 14.5%. Moreover, the inhibition of growth at 10 µM is less than 10% in experiment [13]; less than 10% in [14]; less than 10% in experiment [15]; less than 10% in experiment [16]; 11.8% in experiment [17]; 11.6% in experiment [18]. For the same compound, the inhibition of growth at 10 µM in [19] is less than 10%; in experiment [20], 30.5%; in [21], less than 10%; in experiment [22] it was less than 10%; in experiment [23], less than 10%; in experiment [24], 17.4%.

Regarding `CCOC(=O)c1sc(NC(=O)CCN2CCN(c3ccccc3)CC2)nc1C`, the inhibition of growth at 10 µM in experiment [1], in [2], in experiment [3], in [4], in [5] and in experiment [6] was less than 10% each time. Besides, the inhibition of growth at 10 µM in [7], in experiment [8], in experiment [9], in experiment [10], in [11] and in [12] was less than 10% throughout. The inhibition of growth at 10 µM in experiment [13], in experiment [14], in experiment [15], in experiment [16], in experiment [17] and in [18] was less than 10% in each case. Moreover, the inhibition of growth at 10 µM in experiment [19], in [20], in experiment [21], in experiment [22], in experiment [23] and in experiment [24] was less than 10% throughout.
